Experimental data taken from PubChem BioAssay.
Records with an inconclusive call do not appear.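 Rule for the calls, unless noted: active = inhibition over a set limit, the all-compound mean plus 3 SD, in both replicate runs; inconclusive = over that limit in just one replicate run; inactive = at or under that limit in both runs.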

Experiments:
[1] = S. cerevisiae growth inhibition in permissive medium (OD615), pilot counter-assay for S. cerevisiae lifespan shortening project, permissive growth control (AID 705;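 active = growth inhibition above 25% in both replicates, a cutoff set 3 SD above the mean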); details: OD615, 24 h, at 10 µM, active compounds read high
How it was run: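 System: engineered DeaD yeast; Medium: permissive raffinose/galactose medium; Compound dosing: 10 µM single dose, 0.25% DMSO; Incubation: 4 h cell pre-growth, 24 h exposure at 30 °C; Technique: OD at 615 nm; Evaluation: growth inhibition from lowered OD615 after 24 h.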

[2] = S. cerevisiae growth inhibition in restrictive medium, OD615, pilot screen, restrictive growth control, yeast lifespan reduction project (AID 706;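 active = growth inhibition above a set limit, 3 SD over mean compound inhibition, in both replicates, cut at about 43% in these data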;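 note: modified DeaD lifespan yeast strain shifted to restrictive glucose medium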); details: OD615, 48 h, at 10 µM, active compounds read high
How it was run: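 Material: modified S. cerevisiae; buffer or medium: CSMM-D glucose medium; doses: one concentration, 10 µM final, 0.25% DMSO; incubation: 48 h compound exposure at 30 °C; detection: optical density at 615 nm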

[3] = doxorubicin toxicity protection in MRP-1 cells – H69AR cells, CellTiter-Glo, duplicate, MRP-1 activator project, pilot screen (AID 807;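 active = viability increase at or above a cutoff of the median across tested compounds plus 3 SD, cut at about 8.5% in these data, passing the limit was not always enough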;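 note: compound pretreatment 18-22 h then 72 h combined with doxorubicin; 0% = doxorubicin alone and 100% = vehicle without doxorubicin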); details: H69AR viability with doxorubicin, CellTiter-Glo luminescence; at 10 µM; active compounds read high
[4] = viability of HCT116 without oncogenic beta-catenin – human colon tumor cells, pilot screen (AID 823;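 active = cell viability at or below a set limit in both duplicate runs, the limit being the all-compound median minus 4 SD, cut at about 23% in these data, passing the limit was not always enough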;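 note: 0% = wells killed by 20 µM Hyamine and 100% = untreated DMSO cell wells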); details: HCT116 beta-catenin knockout viability, CellTiter-Glo, 60 h; at 10 µM; active compounds read low
[5] = viability of PTEN-null HCT116 cells – cell-based, HCT116 clonal line, CellTiter-Glo, pilot screen (AID 824;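 active = viability at or below 27.92% in each of two runs, the all-compound median minus 4 SD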;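 note: 0% = 20 µM Hyamine control and 100% = vehicle cell control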); details: HCT116 PTEN-deleted viability, 60 h, at 10 µM, active compounds read low
[6] = RAM pathway blockade in budding yeast – dse1pr::URA3 reporter, 5-FOA selection, pilot screen (AID 869);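 note: 0% = DMSO wells with no growth and 100% = 10 µM 1-NA-PP1 with full growth; RAM network block rescues cells from 5-FOA so hits raise OD615 growth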; details: S. cerevisiae dse1pr::URA3 5-FOA growth, OD615, 2 d; at 10 µM; active compounds read high; strain carries analog-sensitive mutant Cbk1 kinase
[7] = RAM signaling pathway blockade in yeast – S. cerevisiae, Pdr1DBD-CYC8 efflux-inhibited sensitized strain, primary screen (AID 1298;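 active = RAM network inhibition above 8.4% in each of two replicates, 3 SD over the compound average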;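 note: 0% = DMSO untreated cells without growth and 100% = 10 µM 1-NA-PP1 full growth; higher means more yeast growth rescued from 5-FOA killing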); details: S. cerevisiae cbk1-as DSE1-URA3 strain, 5-FOA growth OD615, 2 d; at 50 µM; active compounds read high

COc1ccc(S(=O)(=O)N(C)c2c(C)n(C)n(-c3ccccc3)c2=O)cc1OC
inactive: growth inhibition [1] -5.13% | growth inhibition [2] 0.325% | viability increase [3] -1.65% | viability [4] 95.5% | viability [5] 102% | inhibition [6] 0.535% | RAM network inhibition [7] 3.38%

N#CCCN1CCN(S(=O)(=O)c2ccc(S(=O)(=O)NCC3CCCO3)cc2)CC1 (centres undefined)
inactive: growth inhibition [1] -1.2% | growth inhibition [2] 5.28% | viability increase [3] 0.55% | viability [4] 105% | viability [5] 104% | inhibition [6] 0.51% | RAM network inhibition [7] -2.15%

Cc1ccc(C)c(NC(=O)CSc2nc3c(c(=O)n2C)SC(C)C3)c1 (centres undefined)
inactive: growth inhibition [1] -3.99% | growth inhibition [2] -8.3% | viability increase [3] -3.24% | viability [4] 83.2% | viability [5] 90.8% | inhibition [6] 0.5% | RAM network inhibition [7] 3.86%

CCCc1cc(C(=O)Nc2cccnc2)no1
inactive: growth inhibition [1] 0.43% | growth inhibition [2] -0.16% | viability increase [3] -1.86% | viability [4] 100% | viability [5] 94.9% | inhibition [6] 0.915% | RAM network inhibition [7] -0.87%

CSCC[C@@H](C(=O)O)N1Cc2ccccc2C1=O
inactive: growth inhibition [1] 7.93% | growth inhibition [2] 6.17% | viability increase [3] 0% | viability [4] 105% | viability [5] 103% | inhibition [6] 1.69% | RAM network inhibition [7] -0.16%

O=C1C2=C(SCCS2)C(=O)N1CCCO
inactive: growth inhibition [1] -1.38% | growth inhibition [2] -3.45% | viability increase [3] 0.11% | viability [4] 98.9% | viability [5] 97.9% | inhibition [6] -0.095% | RAM network inhibition [7] 3.67%

Clc1ccc(-c2nnn(Cc3nc4ccccc4s3)n2)cc1
inactive: growth inhibition [1] -2.44% | growth inhibition [2] -17.7% | viability increase [3] -2.27% | viability [4] 92.6% | viability [5] 96.6% | inhibition [6] 0.615% | RAM network inhibition [7] 2.46%

CCOC(=O)C1Cc2ccccc2C(=O)O1 (centres undefined)
inactive: growth inhibition [1] -4.84% | growth inhibition [2] -2.44% | viability increase [3] -0.24% | viability [4] 96.4% | viability [5] 100% | inhibition [6] 0.47% | RAM network inhibition [7] 5.42%

Cc1c(C(=O)NCc2ccco2)sc2nc(-c3ccccc3)cn12
inactive: growth inhibition [1] 3.59% | growth inhibition [2] 10.2% | viability increase [3] -4.77% | viability [4] 78.6% | viability [5] 67.3% | inhibition [6] 0.04% | RAM network inhibition [7] 2.7%

CC1CCC(NC(=O)CC2Oc3ccccc3NC2=O)CC1 (centres undefined)
inactive: growth inhibition [1] 6.36% | growth inhibition [2] 2.4% | viability increase [3] -0.98% | viability [4] 98.8% | viability [5] 97.8% | inhibition [6] 2.69% | RAM network inhibition [7] 5.77%

CCOc1ccc(-n2c(SCC(=O)Nc3ccc4c(c3)OCO4)nc3c(c2=O)SCC3)cc1
inactive: growth inhibition [1] 3.25% | growth inhibition [2] -5.91% | viability increase [3] -1.65% | viability [4] 92.5% | viability [5] 86.5% | inhibition [6] 1.83% | RAM network inhibition [7] 4.16%

CCN(CC)CCNC(=O)Cn1nc(Cc2cccnc2)c2ccccc2c1=O
inactive: growth inhibition [1] -3.85% | growth inhibition [2] -2.59% | viability increase [3] -0.86% | viability [4] 95.7% | viability [5] 97.7% | inhibition [6] -0.35% | RAM network inhibition [7] 1.23%

CCCCCN=C(C)c1c(O)c2ccccc2oc1=O
inactive: growth inhibition [1] 1.51% | growth inhibition [2] 1.03% | viability increase [3] 1.19% | viability [4] 94.8% | viability [5] 90.7% | inhibition [6] -0.66% | RAM network inhibition [7] -1.55%

Cc1ccc(S(=O)(=O)/N=C(\CN2CCCCC2)N2CCOCC2)cc1
inactive: growth inhibition [1] -11.4% | growth inhibition [2] -13.2% | viability increase [3] -1.32% | viability [4] 101% | viability [5] 95% | inhibition [6] 0.44% | RAM network inhibition [7] 4.62%

CC(=O)Nc1ccc(S(=O)(=O)NCCSCc2ccco2)cc1
inactive: growth inhibition [1] -4.83% | growth inhibition [2] 16.6% | viability increase [3] -4.43% | viability [4] 82.2% | viability [5] 86% | inhibition [6] 2.15% | RAM network inhibition [7] 2.29%

Cn1c(NC(=O)c2cc(Cl)ccc2Cl)cc(=O)n(C)c1=O
inactive: growth inhibition [1] 4.47% | growth inhibition [2] 3.21% | viability increase [3] -2.52% | viability [4] 99.9% | viability [5] 94.7% | inhibition [6] 1.17% | RAM network inhibition [7] 1.45%

CCOC(=O)C1=C(C)NC(=O)NC1c1ccc(OCC(=O)Nc2ccccc2)c(OC)c1 (centres undefined)
inactive: growth inhibition [1] -2.03% | growth inhibition [2] -26% | viability increase [3] -1.88% | viability [4] 102% | viability [5] 95% | inhibition [6] 2.01% | RAM network inhibition [7] 0.32%

CCC(NC(=O)c1ccccc1NC(=O)c1ccco1)C(=O)NC1CCCCC1 (centres undefined)
inactive: growth inhibition [1] -4.2% | growth inhibition [2] 7.98% | viability increase [3] -2.29% | viability [4] 89.1% | viability [5] 98.3% | inhibition [6] 1.35% | RAM network inhibition [7] 2.08%

COc1cccc(C2CC(=O)N3CN(c4ccccc4F)CSC3=C2C#N)c1 (centres undefined)
inactive: growth inhibition [1] 6.38% | growth inhibition [2] 2.71% | viability increase [3] -1.76% | viability [4] 102% | viability [5] 94.3% | inhibition [6] 2.96% | RAM network inhibition [7] 5.8%

CCOc1cc(/C=N/O)cc(Br)c1OC
inactive: growth inhibition [1] -1.28% | growth inhibition [2] -18.2% | viability increase [3] -3.13% | viability [4] 106% | viability [5] 97.1% | inhibition [6] 1.22% | RAM network inhibition [7] 5.14%

COc1ccc(N2C(=O)C3CCCN3C2c2ccc(C)cc2)cc1 (centres undefined)
inactive: growth inhibition [1] -2.01% | growth inhibition [2] 2.53% | viability increase [3] -1.95% | viability [4] 97.6% | viability [5] 99.2% | inhibition [6] 1.94% | RAM network inhibition [7] -1.51%

CCOC(=O)CCc1n[nH]c(=O)[nH]c1=O
inactive: growth inhibition [1] -3.33% | growth inhibition [2] 5.9% | viability increase [3] -0.23% | viability [4] 102% | viability [5] 104% | inhibition [6] 1.46% | RAM network inhibition [7] 0%

CSC1=NCCN1C(=O)c1ccc(Br)o1
inactive: growth inhibition [1] -2.9% | growth inhibition [2] -7.89% | viability increase [3] 2.54% | viability [4] 102% | viability [5] 94.5% | inhibition [6] 0.975% | RAM network inhibition [7] 7.19%

CCOc1ccc(CC(=O)NCc2cn3c(C)csc3n2)cc1
inactive: growth inhibition [1] -5.88% | growth inhibition [2] 12.6% | viability increase [3] -0.15% | viability [4] 97.4% | viability [5] 102% | inhibition [6] 1.14% | RAM network inhibition [7] 6.38%

COCCOC(=O)C1=C(C)NC2=C(C(=O)CC(C)(C)C2)C1c1ccc2c(c1)OCO2 (centres undefined)
inactive: growth inhibition [1] -5.88% | growth inhibition [2] -4.59% | viability increase [3] -1.42% | viability [4] 92.9% | viability [5] 87.4% | inhibition [6] 0.175% | RAM network inhibition [7] 2.6%

O=C1CC(N2CCN(C/C=C/c3ccccc3)CC2)C(=O)N1CCc1ccccc1 (centres undefined)
inactive: growth inhibition [1] -12.7% | growth inhibition [2] -9.45% | viability increase [3] -0.11% | viability [4] 72.8% | viability [5] 77.6% | inhibition [6] 1.02% | RAM network inhibition [7] 7.71%

CSC1=NCCN1C(=O)c1cccs1
inactive: growth inhibition [1] -2.12% | growth inhibition [2] 11.1% | viability increase [3] 0.08% | viability [4] 99% | viability [5] 99.3% | inhibition [6] 1.11% | RAM network inhibition [7] 1.55%

CNC(=O)c1ccsc1NC(=O)c1ccc(Cl)s1
inactive: growth inhibition [1] -0.67% | growth inhibition [2] 14.4% | viability increase [3] -3.2% | viability [4] 103% | viability [5] 85.6% | inhibition [6] 1.08% | RAM network inhibition [7] 2.36%

COC(=O)C1C2C=CC3(CN(C(C)C)C(=O)C13)O2 (centres undefined)
inactive: growth inhibition [1] -11.7% | growth inhibition [2] -17.2% | viability increase [3] -1.07% | viability [4] 106% | viability [5] 102% | inhibition [6] -0.215% | RAM network inhibition [7] 1.89%

CCc1n[nH]c2c1/C(=N\O)CC(C)(C)C2
inactive: growth inhibition [1] -4.62% | growth inhibition [2] -1.83% | viability increase [3] -2.26% | viability [4] 99.4% | viability [5] 108% | inhibition [6] 1.68% | RAM network inhibition [7] 1.03%

S=c1[nH]nc(-c2ccncc2)n1Cc1ccccc1
inactive: growth inhibition [1] -4.1% | growth inhibition [2] -9.11% | viability increase [3] -1.9% | viability [4] 100% | viability [5] 93.7% | inhibition [6] 0.265% | RAM network inhibition [7] 1.95%

Cc1cc(Nc2ccc(Br)cc2F)n2nc(C)nc2n1
inactive: growth inhibition [1] -19.2% | growth inhibition [2] -14.2% | viability increase [3] -4.07% | viability [4] 88.3% | viability [5] 86% | inhibition [6] 0.87% | RAM network inhibition [7] -0.15%

Oc1ccc(Br)cc1-c1nc2cnccn2c1NC1CCCC1
inactive: growth inhibition [1] -11.9% | growth inhibition [2] 1.74% | viability increase [3] -7.32% | viability [4] 55.5% | viability [5] 54.6% | inhibition [6] -0.895% | RAM network inhibition [7] -1.71%

CCCNC(=O)c1noc2c1CCc1ccccc1-2
inactive: growth inhibition [1] -1.21% | growth inhibition [2] 5.41% | viability increase [3] -1.54% | viability [4] 98.3% | viability [5] 104% | inhibition [6] 0.305% | RAM network inhibition [7] -1.13%

CC(=O)c1c(Nc2ccc3c(c2)OCCO3)oc(C)cc1=O
inactive: growth inhibition [1] -21.9% | growth inhibition [2] 0.47% | viability increase [3] -5.39% | viability [4] 110% | viability [5] 100% | inhibition [6] 0.68% | RAM network inhibition [7] -2.1%

CCCCc1ccc(NC(=O)OC)cc1
inactive: growth inhibition [1] 1.49% | growth inhibition [2] 10.8% | viability increase [3] 3.48% | viability [4] 104% | viability [5] 90.6% | inhibition [6] 2.21% | RAM network inhibition [7] -2%

COc1cccc(C2NC(=O)NC(C)=C2C(=O)Nc2cc(OC)ccc2OC)c1 (centres undefined)
inactive: growth inhibition [1] -7.14% | growth inhibition [2] 0.605% | viability increase [3] -0.51% | viability [4] 95.2% | viability [5] 94.9% | inhibition [6] 1.15% | RAM network inhibition [7] 5.92%
